# CSN inh: inhibitors of CSN-mediated cullin deneddylation, primary screen, biochemical, fluorescence polarization, uHTS. inhibition, % at 12.5 µM. actives 0.38% (n = 360,000). COP9 signalosome complex subunit 5 (Homo sapiens), Q92905. AID 651999, 2013. Purified CSN, SCF-Nedd8-OG deneddylation;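 active means pattern-corrected inhibition above about 35%, with an unprinted fluorescence ratio check between 0.5 and 1.5, limit read from the data, passing the limit was not always enough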;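 further: 0% = enzyme with substrate and 100% = substrate without enzyme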
#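 Test system: purified human Csn5 enzyme expressed in HEK293T cells. Amount: 0.24 nM enzyme. Reagent: SCFSkp2-Nedd8OG substrate at 10 nM final. Schedule: 90 min incubation of compound, enzyme and substrate at room temperature. Detection: fluorescence polarization. Read-out: % inhibition of substrate cleavage by Csn5.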
# PKA-R2B activ: activators of PKA-R2B holoenzyme, primary screen, biochemical, fluorescence polarization, Cy5-IP20, human | cAMP-dependent protein kinase catalytic subunit beta (Homo sapiens) + cAMP-dependent … | PKA-R2B holoenzyme dissociation; R2B truncated from residue 108, S112A mutant; 0% DMSO only, 100% 113 µM cGMP | activation, % at 11.4 µM | actives 0.079% (n = 340,000) | AID 504700, 2011;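 active means activation above a cutoff set at the mean over all compounds plus 3 SD, cut at about 18% in these data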;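 further: higher means more holoenzyme dissociation and a rise in polarization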
# TPT1 inh: Candida albicans TPT1 enzyme inhibitors, primary screen, biochemical, fluorescence polarization; recombinant caTPT1, FP RNA substrate dephosphorylation; inhibition, % at 5 µM; actives 0.81% (n = 300,000);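 active means inhibition above the mean of all tested compounds plus 3 SD, set per screening campaign, cut at about 24% in these data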;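 further: plate controls were DMSO alone for no effect and ferristatin control at 100 nM for full effect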
# Rpn11 block: Rpn11 (PSMD14) deubiquitinase inhibitors, primary screen, biochemical, fluorescence polarization, uHTS; AID 588493, 2011; calls only at 20 µM; human 26S proteasome, Ub4-pepOG fluorescence polarization; 20S core pre-blocked with epoxomicin; actives 0.59% (n = 360,000);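 active means inhibition at 20 µM, scaled to each plate's controls, above about 33%, limit read from the data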
# Target sequence (O00487 whole entry, looked up): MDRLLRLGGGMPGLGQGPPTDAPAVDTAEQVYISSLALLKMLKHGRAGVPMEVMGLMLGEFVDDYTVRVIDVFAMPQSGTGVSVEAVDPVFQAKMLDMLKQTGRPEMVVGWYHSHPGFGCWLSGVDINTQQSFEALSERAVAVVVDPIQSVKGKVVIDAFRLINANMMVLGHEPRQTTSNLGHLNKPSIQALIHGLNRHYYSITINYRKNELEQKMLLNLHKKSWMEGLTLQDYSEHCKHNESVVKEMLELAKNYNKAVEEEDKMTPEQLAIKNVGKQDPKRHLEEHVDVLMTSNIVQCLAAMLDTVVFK
# PKA-R1A activ: activators of PKA-R1A holoenzyme, primary screen, biochemical, fluorescence polarization, Cy5-IP20, bovine R1A, mouse PKAc | PKA-R1A dissociation; scaled: DMSO 0%, 113 µM cGMP 100% | actives 0.083% (n = 340,000) | activation, % at 11.4 µM;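 active means percent activation above the mean of all tested compounds plus 3 SD, cut at about 19% in these data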;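 further: higher means more PKAc released from R1A so a rise in polarization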
# HNF4A DNA FP: change in binding of human HNF4A to DNA, primary screen, biochemical, fluorescence polarization, FITC-DNA; Hepatocyte nuclear factor 4-alpha (Homo sapiens), P41235; 1 h; activity change, % at 10 µM; actives 0.3% (n = 360,000); AID 1224865, 2016; in the data active means activity change above about 30%, passing the limit was not always enough
# Rpn11 inh conf: Rpn11 (PSMD14) deubiquitinase inhibitors, confirmation, biochemical, fluorescence polarization, single concentration; inhibition, % at 20 µM; purified human 26S proteasome, Ub4-pepOG fluorescence polarization; proteasome pretreated with epoxomicin; shares compounds with Rpn11 block; actives 29% (n = 1,900)
# MMP-2 inh: MMP-2 enzyme inhibition, confirmation, counter-screen for RPN11 inhibitor project, biochemical, fluorescence, single concentration. shares compounds with Rpn11 block. recombinant MMP-2, FRET peptide cleavage fluorescence. inhibition, % at 20 µM. actives 4% (n = 1,900). AID 602330, 2012;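 further: human MMP-2 activated beforehand with APMA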
# Thrombin FP: bovine thrombin protease inhibition, confirmation, counter-screen for Rpn11 inhibitor project, biochemical, fluorescence polarization, single concentration. inhibition, % at 20 µM. AID 602333, 2012. actives 13% (n = 1,900). bovine thrombin cleavage of Ub4-pepOG. shares compounds with Rpn11 block;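 active means mean inhibition at least 40% at 20 µM, or signal 3 deviations below plate average, so some actives read negative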;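 further: plate controls were thrombin with DMSO for no effect and buffer wells lacking thrombin for full effect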
# * = called active by the depositor; i = inactive; x = not tested or not shown; + = active, no number. This is a sample that favours compounds with a hit; in the whole collection about 1.6% have one here. Unless noted, no stated cut-off is given here; in the data, active means inhibition above about 40%; inactive means the rest.
SMILES,CSN inh,PKA-R2B activ,TPT1 inh,Rpn11 block,PKA-R1A activ,HNF4A DNA FP,Rpn11 inh conf,MMP-2 inh,Thrombin FP
c1ccc(Cn2c(SCc3nc4ccccc4s3)nnc2-c2ccco2)cc1,44.6*,-9.5,17.4,+,7.8,-20.0,7.4,29.1,3.5
Nc1cc(=O)[nH]c(=O)n1Cc1ccccc1,0.0,0.1,-0.3,i,9.3,1.4,x,x,x
CCOC(=O)CCC(=O)N1CCOCCN(C(=O)CCC(=O)OCC)CCOCC1,1.7,-14.5,3.1,+,-10.4,5.0,-3.3,10.6,30.3
Cc1nc2c(sc3nc(N4CCOCC4)c4c(c32)CC(C)(C)OC4)c(-c2ccc(Cl)cc2)c1C(=O)O,4.8,11.0,17.3,+,0.3,15.4,9.8,-29.9,0.7
Cc1ccc(C)c(OCCn2cc(/C=C(/C#N)C(=O)NCC3CCCO3)c3ccccc32)c1 (stereo unspecified),-3.5,-3.5,10.5,+,-11.0,1.2,71.8*,-0.6,27.7
Clc1ccc(CN2CCC(c3nc4ccc(Cl)cc4[nH]3)CC2)cc1,3.6,-10.8,5.1,+,-9.2,14.2,6.6,-4.6,7.6
CCOC(=O)/C=c1\s/c(=C\c2ccc3c(c2)OCCO3)c(=O)n1CC(=O)NCC1CCCO1 (stereo unspecified),7.6,-5.3,21.6,i,3.9,8.9,x,x,x
CCOC(=O)c1ccc(-n2cccc2/C=C2\NC(=O)NC2=O)cc1,-3.3,10.4,x,+,-6.2,4.4,3.7,-72.8,-14.3
COc1ccccc1Cc1c(-c2ccc(C)cc2)nc2ccc(Br)cn12,99.9*,x,x,+,x,11.0,6.6,-37.2,0.5
COc1ccc([C@@H](C)NC(=O)c2ccc3oc(C(C)C)nc3c2)cc1,-1.8,-1.3,-2.5,i,-2.0,-2.2,x,x,x
NC1=NC(=O)/C(=C/c2ccc(-c3ccc(S(N)(=O)=O)cc3)o2)S1,33.6,-3.0,-9.9,+,14.5,-7.0,89.4*,45.6*,42.0*
C#CCn1c(=NC(=O)c2cccs2)sc2cccc(OC)c21,-1.8,4.1,-2.2,+,-1.3,12.1,50.1*,6.6,-8.8
Cc1cc(=O)[nH]c(SCC(=O)N2CCCC(C)C2)n1 (stereo unspecified),2.4,7.2,0.9,i,-4.4,4.6,x,x,x
CCn1c(=O)cc(C(F)(F)F)[nH]c1=S,-0.7,-3.1,-2.1,+,-9.5,-1.4,-2.2,8.9,-10.3
O=C(Nc1nncs1)c1ccc2c(c1)OCO2,-2.4,-1.4,0.4,i,4.7,-0.9,x,x,x
COc1ccccc1Cc1c(-c2cccc(Br)c2)nc2ccc(Cl)cn12,14.7,x,x,+,x,33.9,60.2*,-8.1,39.3
